Measurements as given in ChEMBL document CHEMBL4619791, “3-Difluoroalkyl Quaternary Oxindoles Inhibit Macrophage Pyroptosis by Blocking Inflammasome Recruitment of Caspase-1” (ACS Med Chem Lett, 2020).
Activity calls are given as the source filed them. No cut-off for these calls is given here.

Assays:
[1] = target: T1, Gastrin/cholecystokinin type B receptor (Mus musculus) (UniProt P56481); assay: Antagonist activity at CCKB receptor in immortalized mouse […] cells assessed as inhibition of nigericin-induced pyroptosis at 5 uM; type: cell-based; conditions: J774.A1
T1 sequence (whole entry): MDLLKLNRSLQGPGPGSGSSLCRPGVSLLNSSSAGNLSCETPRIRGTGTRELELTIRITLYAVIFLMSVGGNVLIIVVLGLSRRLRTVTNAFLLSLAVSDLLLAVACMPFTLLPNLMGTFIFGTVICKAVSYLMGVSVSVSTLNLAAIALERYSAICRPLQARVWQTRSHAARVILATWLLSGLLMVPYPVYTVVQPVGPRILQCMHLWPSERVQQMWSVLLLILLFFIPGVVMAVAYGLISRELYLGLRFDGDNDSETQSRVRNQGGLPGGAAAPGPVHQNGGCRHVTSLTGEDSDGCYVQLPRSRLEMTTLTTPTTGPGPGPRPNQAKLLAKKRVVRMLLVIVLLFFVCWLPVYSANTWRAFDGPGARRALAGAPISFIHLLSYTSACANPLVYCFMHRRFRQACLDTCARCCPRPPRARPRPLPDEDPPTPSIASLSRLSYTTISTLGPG
Summary of the method: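 CCKB antagonists netazepide and proglumide were given to immortalized macrophages, with pyroptosis induced by nigericin.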

Mus musculus [2] = assay: Antiinflammatory activity against LPS-induced sepsis C57BL/6J mouse model assessed as increase in median survival time at 20 mg/kg, iv administered as single dose for 30 min prior to LPS challenge
[3] = target: T2, Gasdermin-D (Homo sapiens) (UniProt P57764); assay: Inhibition of N-terminal GSDMD p30 fragment-mediated pyroptotic-cell death in doxycyclin-treated human HEK293T cells assessed as cell death at 5 uM by LDH assay; type: cell-based; conditions: HEK-293T
T2 sequence (whole entry): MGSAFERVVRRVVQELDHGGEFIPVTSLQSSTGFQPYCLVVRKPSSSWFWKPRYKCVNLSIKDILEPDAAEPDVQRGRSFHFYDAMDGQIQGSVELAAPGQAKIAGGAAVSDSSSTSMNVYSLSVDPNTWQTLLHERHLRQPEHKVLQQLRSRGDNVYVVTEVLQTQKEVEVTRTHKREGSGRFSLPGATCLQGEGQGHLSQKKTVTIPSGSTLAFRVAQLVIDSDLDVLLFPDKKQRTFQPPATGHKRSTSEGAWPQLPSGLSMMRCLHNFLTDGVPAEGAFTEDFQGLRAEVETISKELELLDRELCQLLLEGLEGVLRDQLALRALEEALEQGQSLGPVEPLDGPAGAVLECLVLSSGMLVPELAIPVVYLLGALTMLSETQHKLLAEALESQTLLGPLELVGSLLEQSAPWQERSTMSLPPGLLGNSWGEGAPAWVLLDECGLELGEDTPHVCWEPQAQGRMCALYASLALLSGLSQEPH

[4] = target: NACHT, LRR and PYD domains-containing protein 3 (Mus musculus) (UniProt Q8R4B8); assay: Activation of NLRP3 in LPS-primed C57BL/6 mouse primary BMDM transfected with eGFP-tagged ASC assessed as nigericin-induced ASC oligomerization by measuring speck formation at 5 uM by confocal microscopy
Chain of NACHT, LRR and PYD domains-containing protein 3 (Mus musculus) (Q8R4B8 whole entry, the tested form may be a part): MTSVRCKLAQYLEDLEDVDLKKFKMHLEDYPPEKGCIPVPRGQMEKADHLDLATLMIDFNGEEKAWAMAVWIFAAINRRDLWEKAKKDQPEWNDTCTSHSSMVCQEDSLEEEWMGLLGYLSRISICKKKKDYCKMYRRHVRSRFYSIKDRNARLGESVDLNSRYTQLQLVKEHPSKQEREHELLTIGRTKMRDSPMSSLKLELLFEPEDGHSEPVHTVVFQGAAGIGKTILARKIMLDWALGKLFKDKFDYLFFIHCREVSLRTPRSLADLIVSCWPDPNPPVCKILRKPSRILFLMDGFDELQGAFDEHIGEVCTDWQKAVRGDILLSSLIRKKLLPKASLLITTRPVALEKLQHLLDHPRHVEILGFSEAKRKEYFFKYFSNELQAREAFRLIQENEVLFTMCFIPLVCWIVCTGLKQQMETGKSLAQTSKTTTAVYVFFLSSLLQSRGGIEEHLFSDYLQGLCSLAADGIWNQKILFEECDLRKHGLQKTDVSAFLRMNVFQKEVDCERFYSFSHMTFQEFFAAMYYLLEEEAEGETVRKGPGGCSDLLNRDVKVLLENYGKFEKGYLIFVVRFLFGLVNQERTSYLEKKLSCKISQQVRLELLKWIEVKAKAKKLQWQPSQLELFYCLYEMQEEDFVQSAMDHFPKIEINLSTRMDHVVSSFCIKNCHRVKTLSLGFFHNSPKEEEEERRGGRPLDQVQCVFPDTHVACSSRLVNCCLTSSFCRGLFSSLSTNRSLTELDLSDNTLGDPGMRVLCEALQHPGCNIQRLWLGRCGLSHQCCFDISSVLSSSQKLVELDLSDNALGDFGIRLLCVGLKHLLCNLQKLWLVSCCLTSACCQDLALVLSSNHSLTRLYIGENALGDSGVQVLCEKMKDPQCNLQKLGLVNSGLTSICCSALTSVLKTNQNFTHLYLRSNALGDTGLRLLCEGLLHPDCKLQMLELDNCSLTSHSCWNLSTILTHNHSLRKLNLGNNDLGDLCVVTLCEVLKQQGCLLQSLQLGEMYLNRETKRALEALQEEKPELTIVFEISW
Summary of the method: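 Primary macrophages transfected with an ASC-GFP plasmid, then given LPS and nigericin to induce ASC specks. Imaged by confocal microscopy.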

Mus musculus [5] = assay: Antiinflammatory activity against LPS-induced sepsis C57BL/6J mouse model assessed as reduction in alveolar congestion at 20 mg/kg, iv administered as single dose for 1 hr prior to LPS challenge and measured after 48 hrs by hematoxylin-eosin staining based inverted microscopy analysis; type: functional, organism-based
BMDM = assay: Induction of ROS generation in LPS-primed C57BL/6 mouse primary BMDM assessed as increase in nigericin-induced ROS level at 5 uM by DCFH-DA probe based FACS analysis; type: functional, cell-based
Summary of the method: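 Nigericin-stimulated macrophages loaded with DCFH-DA; ROS read as a shift in fluorescence by flow cytometry.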

THP-1 = assay: Inhibition of pyroptosis in LPS-primed human THP1 assessed as reduction in nigericin-induced cell death at 0.1 to 20 uM by LDH assay; type: functional, cell-based
Summary of the method: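 THP-1 cells induced to pyroptosis. Cell death read by LDH release and pore formation by PI uptake. Means ± SE, ≥3 experimental replicates.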

[6] = Lipid-water partition coefficient, logP of the compound; type: physicochemical
Caspase-1 (Mus musculus) = target: T3, Caspase-1 (Mus musculus) (UniProt P29452); assay: Inhibition of caspase-1 activity in LPS-primed immortalized mouse […] cells assessed as reduction in nigericin-induced GSDMD cleavage at 5 uM by Western blot analysis; type: cell-based; conditions: J774.A1
T3 sequence (whole entry): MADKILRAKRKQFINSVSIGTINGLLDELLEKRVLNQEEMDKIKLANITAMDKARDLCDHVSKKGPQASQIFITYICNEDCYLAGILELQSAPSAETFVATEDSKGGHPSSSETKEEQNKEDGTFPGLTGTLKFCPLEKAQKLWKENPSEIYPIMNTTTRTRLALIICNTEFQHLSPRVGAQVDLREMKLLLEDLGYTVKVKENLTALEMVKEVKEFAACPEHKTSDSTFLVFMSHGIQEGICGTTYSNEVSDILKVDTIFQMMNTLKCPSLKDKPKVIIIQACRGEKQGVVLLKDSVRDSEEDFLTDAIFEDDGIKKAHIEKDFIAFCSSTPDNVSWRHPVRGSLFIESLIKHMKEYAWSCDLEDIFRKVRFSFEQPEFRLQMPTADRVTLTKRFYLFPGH
Summary of the method: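 Western blot for GSDMD cleavage in immortalized macrophages, with tubulin as loading control. Representative of n ≥ 3 independent experiments.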

J774.A1 [7] = assay: Inhibition of pyroptosis in LPS-primed immortalized mouse […] cells assessed as reduction in flagellin-induced […] secretion by ELISA; type: functional, cell-based
Summary of the method: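 J774A.1 cells stimulated with flagellin or poly(dA:dT). IL-1β release measured by ELISA. Mean ± SEM, n ≥ 3 independent experiments.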

[8] = Toxicity in zebrafish embryo; design: species or system Danio rerio; conditions: in vivo
Summary of the method: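 Zebrafish embryos exposed to compound. EC100 is the concentration at which all treated embryos show early lethality, embryonic defects or developmental delay.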

J774.A1 [9] = assay: Inhibition of pyroptosis cell death in LPS-primed immortalized mouse […] cells assessed as effect on nigericin-induced cell morphological changes by propidium iodide staining based confocal microscopy; type: functional
Summary of the method: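 Primary BMDM and J774A.1 cells treated with LPS and nigericin. Swelling, bubble formation and propidium iodide uptake visualized by epifluorescence microscopy.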

## CCOC(CN1C(=O)C(NC(=O)Nc2ccc(C)cc2)(C(F)(F)C(=O)Nc2ccc(C)cc2)c2ccccc21)OCC (configuration not stated)
[1]
  Activity: inactive
Mus musculus [2]
  MST: 8 h
[3]
  inhibition: inactive
[4]
  Activity: inactive
Mus musculus [5]
  Activity: Active
BMDM
  Activity: Active
THP-1
  inhibition: Active
[6]
  logP: 4.1
Caspase-1 (Mus musculus)
  inhibition: Active
J774.A1 [7]
  inhibition: Active
[8]
  EC100: > 50 µM
J774.A1 [9]
  inhibition: Active
